Source: ChEMBL document CHEMBL4673342, “Lipid-Lowering Activities of Cucurbitacins Isolated from Trichosanthes cucumeroides and Their Synthetic Derivatives” (2020)
Calls of active or inactive are those of the source. The calls are words filed in the database; no cut-off is given here.

Tests used:
[1] = Induction of […] uptake in human HepG2 cells assessed as fold change at 5 uM by DIL probe based fluorescence assay; format: functional
In short: (§1)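 HepG2 cells (passages 4–11) in DMEM/10% FBS were treated with DMSO or compound at 5 µM, then given DiI-labelled human plasma LDL (20 µg/mL) for 3 h at 37 °C in the dark. After ice-cold PBS/0.4% albumin rinses, cell-bound dye was extracted with isopropanol and fluorescence read at 520–578 nm. Uptake rate is relative to DMSO. Positive control nagilactone B at 5 µM; n = 3.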

[2] = system: HepG2; experiment: Upregulation of LDLR protein expression in human HepG2 cells by Western blot analysis; format: functional, cell-based; details: dose 1-20 µM
In short: (§2)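 HepG2 cells were cultured 12 h, then held a further 24 h in medium with 2% LPDS. Cells were treated with compound across a concentration range, lysed with protease/phosphatase inhibitors, and 30 µg protein was run on 8% SDS-PAGE and blotted to PVDF. Membranes were blocked in 5% milk and probed overnight at 4 °C for LDLR or PCSK9. Mean ± SEM, n ≥ 5.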

[3] = system: HepG2; experiment: Down regulation of PCSK9 protein expression in human HepG2 cells by Western blot analysis; format: functional, cell-based; details: dose 1-20 µM; in short: as §2
[4] = system: HepG2; experiment: Induction of […] uptake in human HepG2 cells at 5 uM by DIL probe based fluorescence assay; format: functional, cell-based; in short: as §1

Row | Structure (SMILES) | fold change (FC) [1] | Activity [2] | Activity [3] | Activity [4]
1 | CC(C)c1oc(=O)cc2c1[C@@H](O)[C@H]1OC(=O)[C@@]3(C)C[C@@H](O)[C@@H](O)[C@@]2(C)C13 (stereo partly drawn) | 2.07 |  |  | 
2 | CC(=O)[C@H]1[C@H](O)C[C@@]2(C)[C@@H]3CC=C4[C@@H](CC(=O)[C@@H](O)C4(C)C)[C@]3(C)C(=O)C[C@]12C | 2.53 | Dose-dependent effect | Dose-dependent effect | 
3 | CC(=O)OC(C)(C)/C=C/C(=O)[C@](C)(O)[C@H]1[C@H](O)C[C@@]2(C)[C@@H]3[C@@H](O)C=C4[C@@H](CC(=O)[C@@H](O)C4(C)C)[C@]3(C)C(=O)C[C@]12C |  | Dose-dependent effect | Dose-dependent effect | 
4 | CC(=O)O[C@H]1C(=O)C[C@@H]2C(=CC[C@@H]3[C@@]2(C)C(=O)C[C@]2(C)[C@@H]([C@@](C)(O)C(=O)/C=C/C(C)(C)OC(C)=O)[C@H](O)C[C@@]32C)C1(C)C |  |  |  | inactive
5 | CC1(C)C(=O)[C@@H](O)C[C@@H]2C1=CC[C@@H]1[C@@]2(C)C(=O)C[C@]2(C)[C@@H]([C@@](C)(O)C(=O)C[C@H](O)C(C)(C)O)[C@H](O)C[C@@]12C |  |  |  | Active
